This is a sample that favours compounds with a hit; in the whole collection about 6.7% have one here.
CHOP inhibitor: blocks CHOP induction under ER stress. CHO-K1 CHOP-promoter luciferase, tunicamycin-induced, 15-18 h. inhibition, % at 10 µM. 220,000 compounds, 3.8% hits. AID 2732;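 active = compounds that reduced the stress-induced luciferase reporter signal by more than about 70% of percent inhibition, limit read from the data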
PREPL inh: inhibits the human prolyl oligopeptidase-like enzyme. Q4J6C6. inhibition, % at 5.96 µM. 320,000 compounds, 0.68% hits. recombinant PREPL, fluorescence polarization activity-based probe; in the data active = inhibition above about 43%
Target sequence (Q4J6C6 whole entry, looked up): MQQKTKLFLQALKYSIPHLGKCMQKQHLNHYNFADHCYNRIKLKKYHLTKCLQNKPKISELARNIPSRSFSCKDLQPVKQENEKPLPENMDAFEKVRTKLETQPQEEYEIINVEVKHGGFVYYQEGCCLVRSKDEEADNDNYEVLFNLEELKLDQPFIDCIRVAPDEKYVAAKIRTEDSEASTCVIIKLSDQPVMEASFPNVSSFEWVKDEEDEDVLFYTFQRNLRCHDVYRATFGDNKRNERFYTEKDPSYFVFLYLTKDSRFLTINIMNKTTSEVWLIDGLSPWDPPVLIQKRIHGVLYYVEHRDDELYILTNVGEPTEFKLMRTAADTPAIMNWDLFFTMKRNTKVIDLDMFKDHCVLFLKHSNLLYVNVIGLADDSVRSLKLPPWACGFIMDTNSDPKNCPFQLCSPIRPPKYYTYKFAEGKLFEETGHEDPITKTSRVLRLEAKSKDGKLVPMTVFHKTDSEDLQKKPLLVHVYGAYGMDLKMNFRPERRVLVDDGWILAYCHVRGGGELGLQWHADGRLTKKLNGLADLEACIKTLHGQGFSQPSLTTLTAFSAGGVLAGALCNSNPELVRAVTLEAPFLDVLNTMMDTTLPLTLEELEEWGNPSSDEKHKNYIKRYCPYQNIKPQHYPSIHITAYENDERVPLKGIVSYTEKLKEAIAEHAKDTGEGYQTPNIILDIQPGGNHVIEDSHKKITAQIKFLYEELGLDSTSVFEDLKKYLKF
T cruzi repl: blocks replication of Trypanosoma cruzi; T. cruzi beta-gal in NIH3T3, luminescence, 90 h; inhibition, % (no concentration beside the values); 300,000 compounds, 1.4% hits; AID 1885;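 active = mean inhibition across valid replicates above about 55%, limit read from the data; inconclusive = mean below that limit but half or more replicates reach it; inactive = mean below it, under half of replicates reach it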;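 note: signal also drops with host cell toxicity which is not excluded here; higher percent means less beta-gal luminescence so fewer parasites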
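System – NIH/3T3 host cells with β-galactosidase reporter T. cruzi · Doses – single 50 nL compound addition per well in DMSO · Reagent – 5000 T. cruzi trypomastigotes/well · Medium – Low-serum DMEM with 2% FBS · Timing – ≥90 h infection period, 3 h prior cell attachment · Evaluation – parasite load inhibition, % · Technique – GalScreen luminescence, 60 min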
CSC inhib: blocks cancer stem cells; cancer stem cell-like cells viability, luminescence; AID 2717; 300,000 compounds, 1.1% hits; inhibition, % at 7.5 µM; in the data active = inhibition above about 75%; inconclusive = no clear call, values can overlap the other calls; tested in HMLE shEcad cells
GRIN3A LBD mod: NR3A (human) ligand-binding domain modulation. 340,000 compounds, 2.5% hits. NR3A LBD differential scanning fluorimetry, Tm shift; 0% = protein alone, 100% = glycine-bound protein. AID 1259313. Tm shift relative to glycine control, % at 25 µM;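 active = melting temperature shift of at least 10% of the positive control shift, at one fixed dose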
Beta cell apopt: blocks beta cell apoptosis; 300,000 compounds, 0.8% hits; protection from apoptosis, % (no concentration beside the values); INS-1E cytokine-induced death, ATP luminescence, 48 h; percent of positive-control rescue, neutral wells zero;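 active = Every replicate reaches about 75%, or at least half do and their mean reaches it too, limit read from the data; inconclusive = At least half of replicates reach the limit but their mean does not; inactive = Under half of replicates reach the limit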;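 note: higher means more ATP so stronger rescue from cytokine killing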
Numbers stand for hits; 0 = inactive; ? = inconclusive; - = no result given.

SMILES	CHOP inhibitor	PREPL inh	T cruzi repl	CSC inhib	GRIN3A LBD mod	Beta cell apopt
Clc1ccc(C2Nc3cccc4cccc(c34)N2)c(Cl)c1	-	-	-	-	0	-
O=C(CCCCn1c(=O)[nH]c2ccccc2c1=O)NC1CCN(Cc2ccccc2)CC1	0	0	0	0	0	0
CC(C)n1c(O)c(N=NC(=O)C2COc3ccccc3O2)c2ccccc21 (centres undefined)	0	0	0	0	0	0
O=C(OCc1cc(=O)n2ccsc2n1)c1ccc(OC(F)F)cc1	-	-	-	-	0	-
NC(=O)c1ccc(N=Nc2c(-c3ccccc3)[nH]n(-c3ccccc3)c2=O)cc1	0	0	0	0	-	0
CCOc1cc(/C=C2\SC(=N)N(c3nonc3N)C2=O)ccc1OCC(N)=O	0	0	0	0	0	0
Cn1c(-c2ccccc2)cnc1SCC(=O)N1CCCc2ccccc21	0	0	0	0	0	0
O=S(=O)(c1cccc(F)c1)N1CCCN(c2ccc(C(F)(F)F)cn2)CC1	0	0	0	0	0	0
Cc1ccc(OCC(=O)N/N=C\c2c(C)[nH]n(-c3ccccc3)c2=O)c([N+](=O)[O-])c1	0	0	0	0	0	86.6
CCCCCc1c(C)nc(N2CCc3ccccc3C2)[nH]c1=O	0	-	0	-	0	-
Cc1cc2c(cc1C)C(c1ccccc1F)CC(=O)N2 (centres undefined)	-	0	0	0	0	0
COc1ccc(-c2nsc3c(N4CCCCC4C)ncnc23)cc1 (centres undefined)	93	0	0	0	0	0
COc1ccc(C2CC(O)(c3ccccc3)Oc3cc(OC)ccc32)cc1 (centres undefined)	92	0	0	0	0	0
CC(C)Sc1nc2c(cnn2-c2ccc(F)cc2)c(=O)[nH]1	0	0	0	0	0	0
O=C(Nc1ccc(Nc2ccccc2)cc1)c1ccc(F)cc1	-	0	0	0	14.7	0
Cc1occc1C(=O)Nc1ccc([N+](=O)[O-])cc1Br	-	0	0	-	0	0
CCOC(=O)Cn1c(=NC(=O)c2sc3ccccc3c2Cl)sc2cc(S(N)(=O)=O)ccc21	0	0	0	0	0	0
CCn1cc(CN2CCC(n3nccc3NC(=O)C3CCCC3)CC2)cn1	-	0	0	0	0	0
Cc1cccc(C)c1N/C=C/c1onc(C)c1[N+](=O)[O-]	0	0	0	0	0	0
COc1ccc(CN2CCC(=O)N([C@H](CO)c3ccccc3)CC2)cc1	-	0	0	0	0	0
CNC(=O)Cc1csc2ccc(C)cc12	0	0	0	0	14	0
O=C(N/N=C/c1ccc([N+](=O)[O-])o1)c1ccc2c(c1)OCO2	-	-	69	0	0	0
O=C(OCC(=O)N1CCN(C(=O)COC(=O)c2ccccc2NCCO)CC1)c1ccccc1NCCO	-	-	-	-	0	-
CN(C)CCCN(C(=O)c1cc(-c2cccs2)nc2ccccc12)c1nc2ccc(F)cc2s1	-	0	0	102.9	0	0
Cc1cc(C)n2nc(-c3ccc(Cl)cc3)cc2n1	-	0	0	0	0	0
SMILES	CHOP inhibitor	PREPL inh	T cruzi repl	CSC inhib	GRIN3A LBD mod	Beta cell apopt
Cc1ccc(-n2c(C)cc(/C=C3\SC(=O)NC3=O)c2C)cc1	-	0	0	0	0	0
O=C(Nc1ccccc1N1CCCCC1)c1ccc(Cl)c([N+](=O)[O-])c1	0	0	0	80	0	0
CCCCNC(=O)[C@@H]1CC=C[C@@H]2CCN(Cc3ccc(Cl)c(Cl)c3)C(=O)[C@@H]21	-	0	0	0	0	0
CN1CCC(NC(=O)Nc2ccc(Br)cc2)CC1	0	0	61	0	0	0
CN(C)C(=S)N=c1ssc(=S)n1Cc1cccnc1	-	-	-	-	27	-
CCCCn1c(N)c(N(CC)C(=O)c2c(C)noc2C)c(=O)[nH]c1=O	-	0	-	0	0	0
COc1ccccc1NC(=O)c1cc(S(=O)(=O)N2CCCCCC2)ccc1F	-	0	0	0	0	0
CCCCn1c(N)c(N(CC(C)C)C(=O)c2ccc(S(=O)(=O)N3CCC(C)CC3)cc2)c(=O)[nH]c1=O	-	0	0	-	0	0
CC(/C=N/NC(=O)c1cc(-c2ccc(C)o2)[nH]n1)=C\c1ccccc1	94	0	0	0	22	0
COc1ccccc1NC(=O)c1cc2ccc(O)cc2o/c1=N\O	0	0	0	0	36	0
C=CCN(Cc1cccc(OC)c1OC)C(=O)Oc1ccccc1	-	0	-	0	0	0
Cc1ccc(C(=O)OCC(=O)Nc2sccc2C(N)=O)cc1NC(=O)c1ccco1	72	0	0	0	0	0
COc1ccc(-c2noc(CCCc3ccccc3)n2)cc1OC	72	0	0	0	0	0
Cc1ccc(N2C(=O)C(Cl)=C(NCCO)C2=O)c(C)c1	0	0	0	0	361	-
Nc1cccc(NC(=O)c2cccs2)c1	0	0	0	0	0	0
Cc1cc(C(=O)N2CCCC(N3CCN(c4ccccc4C)CC3)C2)n(C)n1 (centres undefined)	-	0	59	0	0	0
CC(=C/c1ccc(C(C)C)cc1)/C=N/NC(=O)CSc1ccccn1	92	0	0	0	0	0
Cc1cc(C)cc(C(=O)Nc2nnc(SCC(=O)N3CCCc4ccccc43)s2)c1	0	0	0	75	0	0
CCc1nn(CC(=O)NCc2cccnc2)c(=O)c2cc3occc3n12	-	0	0	0	0	0
CCOCCCNS(=O)(=O)c1ccc(NC(=O)c2ccc(OC)c([N+](=O)[O-])c2)cc1	0	0	0	0	16.6	0
FC(F)C(F)(F)Oc1cccc(-c2n[nH]c(=S)n2Cc2ccccc2)c1	-	-	-	-	21	-
Cc1ccc(-c2cc(C(=O)N/N=C/c3ccc(Cl)cc3)n[nH]2)o1	-	0	0	0	31	0
CCCn1nc(NC(=O)CC)c2cc3cccc(C)c3nc21	-	0	0	0	12	0
Cc1ccc(Cl)cc1NC(=O)c1cc2ccccc2cc1O	82	0	0	0	30	104
Cc1ccc(-n2cc(CN3CCNC(=O)CC3)c(-c3ccc(F)cc3)n2)cc1	0	0	0	0	0	0
Nc1c(-c2ccc(Cl)cc2)cnn1-c1cccc([N+](=O)[O-])c1	78	0	0	0	0	0
O=C1CCCN1CCCN=c1c([N+](=O)[O-])nn(-c2ccc(Cl)cc2)n1O	0	-	67.5	-	0	-
O=c1c2c(-c3cccs3)csc2ncn1/N=C/c1ccc(OC(F)F)cc1	77	0	0	-	0	0
COC(=O)C1=CN(Cc2ccc(OC)c(OC)c2)C=C(C(=O)OC)C1c1cccc(O)c1	-	0	58	0	0	0

From PubChem
